Bioassay records deposited in PubChem BioAssay by several laboratories.
Sampled rows, rich in hits. Any-hit rate of the full collection: about 4.7%.
VIM-2 inhibitor: inhibitors of Pseudomonas aeruginosa VIM-2 metallo-beta-lactamase; purified VIM-2, nitrocefin hydrolysis, epi-absorbance fluorescence; inhibition, % at 5.6 µM; actives 0.89% (n = 290,000); AID 1527;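 active = inhibition above the mean of all tested compounds plus 3 SD, cutoff set per screening run, cut at about 7.5% in these data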;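 note: red hydrolysis product quenches plate fluorescence so inhibitors raise well fluorescence; 0% = enzyme with DMSO and 100% = DMSO without enzyme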
IMP-1 inh: blocks Pseudomonas aeruginosa IMP-1 metallo-beta-lactamase; actives 0.45% (n = 290,000); inhibition, % at 5.6 µM; purified IMP-1, nitrocefin hydrolysis, epi-absorbance fluorescence;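 active = inhibition above the mean plus 3 SD of all compounds in the same screening run, cut at about 4.5% in these data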;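 note: 0% = IMP-1 with DMSO and 100% = DMSO wells lacking enzyme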
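Material – recombinant IMP-1 enzyme, purified · Amount – IMP-1 0.2 nM before substrate addition · Medium – HEPES buffer pH 7.1 with ZnSO4 and Brij 35 · Timing – 25 °C, 15 min preincubation, 25 min reaction · Measured by – plate fluorescence quenching by hydrolysis product, ex 480/em 530 nm · Read-out – percent enzyme inhibition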
Jurkat NFkB inh: inhibitors of the PMA/ionomycin-induced NF-kB reporter in Jurkat cells | PMA/ionomycin-induced NF-kB luciferase reporter, luminescence | inhibition, % at 4 µM | actives 0.53% (n = 330,000) | AID 435003; in the data active = inhibition above about 50%
Mdm2 MdmX PPI: human Mdm2/MdmX binding inhibition; actives 3% (n = 330,000); SaOS-2 split-luciferase Mdm2/MdmX complementation, luminescence; inhibition, % at 8 µM;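 active = inhibition of at least 50% at 8 µM in the primary screen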
Target sequence (O15151 whole entry, looked up): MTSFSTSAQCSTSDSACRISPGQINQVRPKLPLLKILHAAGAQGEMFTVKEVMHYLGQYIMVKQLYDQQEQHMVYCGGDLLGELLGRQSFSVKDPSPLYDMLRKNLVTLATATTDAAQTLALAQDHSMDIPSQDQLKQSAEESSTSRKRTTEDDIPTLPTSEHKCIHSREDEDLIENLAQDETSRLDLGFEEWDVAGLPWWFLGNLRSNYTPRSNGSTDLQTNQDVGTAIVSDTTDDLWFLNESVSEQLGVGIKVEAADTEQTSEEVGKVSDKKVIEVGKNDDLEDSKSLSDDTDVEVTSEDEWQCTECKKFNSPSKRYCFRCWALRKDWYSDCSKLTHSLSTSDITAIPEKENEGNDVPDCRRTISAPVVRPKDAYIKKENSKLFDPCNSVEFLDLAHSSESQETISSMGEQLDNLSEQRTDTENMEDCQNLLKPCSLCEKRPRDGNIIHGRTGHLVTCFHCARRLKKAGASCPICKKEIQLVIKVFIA
Target sequence (Q00987 whole entry, looked up): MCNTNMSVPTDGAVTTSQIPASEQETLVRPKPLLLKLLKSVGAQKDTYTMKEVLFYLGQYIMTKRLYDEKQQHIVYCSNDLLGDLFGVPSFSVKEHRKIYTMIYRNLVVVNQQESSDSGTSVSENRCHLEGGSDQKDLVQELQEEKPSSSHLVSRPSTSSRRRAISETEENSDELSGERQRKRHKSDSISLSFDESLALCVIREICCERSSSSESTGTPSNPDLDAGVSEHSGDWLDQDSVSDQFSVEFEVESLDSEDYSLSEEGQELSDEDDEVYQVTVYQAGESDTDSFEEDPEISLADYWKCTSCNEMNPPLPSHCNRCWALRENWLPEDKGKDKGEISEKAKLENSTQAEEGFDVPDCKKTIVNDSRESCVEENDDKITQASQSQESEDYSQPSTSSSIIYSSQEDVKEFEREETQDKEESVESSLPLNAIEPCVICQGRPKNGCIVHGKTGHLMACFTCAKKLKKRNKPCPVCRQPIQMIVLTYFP
aSyn 5UTR inh: 5' untranslated region of α-synuclein, MLPCN primary screen. alpha-synuclein 5'UTR reporter, inhibitor activity. inhibition, % (tested at 7.5 µM). actives 0.82% (n = 300,000). AID 1813; in the data active = inhibition above about 60%;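 note: H4 neuroglioblastoma cells stably carrying SNCA 5'UTR luciferase fusion; 0% = DMSO wells and 100% = positive control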
697 NFkB inh: inhibitors of the PMA/ionomycin-induced NF-kB reporter in 697 B cells; 697 B-cell NF-kB luciferase reporter, 16 h; actives 0.33% (n = 330,000); AID 435022; inhibition, % at 4 µM; in the data active = inhibition above about 35%
Mdm2 MdmX conf: human Mdm2/MdmX binding inhibition, confirmed; shares compounds with Mdm2 MdmX PPI; luminescent assay; inhibition, % at 8 µM; actives 55% (n = 10,000); AID 489028; in the data active = inhibition above about 40%
Full FLuc ctr: full-length luciferase inhibition in Mdm2/MdmX counter-screen. shares compounds with Mdm2 MdmX PPI. SaOS-2 full-length luciferase counterscreen, luminescence. inhibition, % at 8 µM. actives 77% (n = 6,200);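 active = mean inhibition at 8 µM reaching about 37%, which flags the compound as non-specific, limit read from the data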;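 note: p53-null SaOS-2 cells with luciferase driven by a doxycycline-inducible promoter; compound on cells about two nights before reading with doxycycline added after day one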
* hit, by the source's call; / = no result shown.

SMILES	VIM-2 inhibitor	IMP-1 inh	Jurkat NFkB inh	Mdm2 MdmX PPI	aSyn 5UTR inh	697 NFkB inh	Mdm2 MdmX conf	Full FLuc ctr
O=C(OCC(=O)c1cccs1)c1ccccc1	-2.3	-2.4	0.2	-15.1	-32.5	11.5	/	/
CC(NC(=O)c1ccc(CS(C)(=O)=O)cc1)c1ccc(-c2ccccc2)cc1 (configuration not stated)	-0.7	-2.6	25.3	52.2*	2.8	0.0	-1.6	/
CCOC(=O)C1=C(C)Nc2ccccc2N=C1NC(=O)C1CCN(C(=O)c2ccccc2C)CC1	/	/	5.2	16.6	/	10.0	/	/
O=C1c2ccc3c4c(ccc(c24)C(=O)N1c1cccc(O)c1)C(=O)N(c1cccc(O)c1)C3=O	-0.9	-2.0	3.8	64.8*	68.1*	-42.9	47.3*	1.4
COc1ccc(OC)c(Nc2nc(-c3c(C)nc4ncccn34)cs2)c1	0.7	-3.6	9.2	75.6*	-13.8	16.5	34.0	85.2*
COc1ccccc1NC(=O)c1c(Nc2ccccc2C)sc(C(=O)Nc2cccc(Cl)c2)c1N	-0.3	0.0	3.3	74.9*	17.2	4.0	26.6	/
Cc1cc(C)c2nc(N(CCCN(C)C)C(=O)c3ccc4c(c3)OCCO4)sc2c1	/	/	8.2	66.3*	-35.6	-18.7	53.1*	76.0*
N/C(=N\OC(=O)Nc1ccccc1)c1ncc(C(F)(F)F)cc1Cl	-2.5	-0.2	-21.6	51.0*	-115.3	6.7	3.5	/
O=C(O)CC(c1ccc(Br)cc1)N1Cc2ccccc2C1=O (configuration not stated)	-1.1	-2.7	15.5	-16.7	-5.4	5.2	/	/
COc1ccc(S(=O)(=O)N2CCc3ccccc32)cc1C(=O)N(CC(C)C)C1CCS(=O)(=O)C1 (configuration not stated)	/	/	-2.4	15.4	5.8	-3.2	/	/
CC(NC(=O)CCc1ccccc1)c1ccc2c(c1)OCO2 (configuration not stated)	0.7	-1.6	8.2	16.1	8.8	2.3	/	/
COc1ccc(-c2cc(N)n(S(=O)(=O)c3c(F)c(F)c(F)c(F)c3F)n2)cc1OC	-0.3	-2.2	7.7	81.4*	-37.7	-22.4	100.0*	-0.7
O=[N+]([O-])c1cccc(N(CC(O)CN2CCCCC2)S(=O)(=O)c2ccccc2)c1 (configuration not stated)	0.3	-0.1	-3.8	6.7	-0.9	4.9	/	/
O=C(COC(=O)CNC(=O)c1ccccc1)Nc1nc(-c2ccccc2)cs1	-3.7	-3.9	-20.7	-11.9	-71.1	-16.6	/	/
COc1ccc(Nc2cc(C)nc3ncnn23)c(OC)c1	5.7	-1.6	1.8	7.8	1.3	12.3	/	/
COc1ccccc1NC(CC(=O)c1ccccc1)C(=O)OCC(=O)c1ccc(C)cc1 (configuration not stated)	-1.6	-2.6	-117.3	-75.9	-189.7	-149.3	/	/
Cc1c(CCOC(=O)C23CC4CC(CC(C)(C4)C2)C3)sc[n+]1CC(=O)c1ccccc1	-3.7	-3.0	-15.9	54.2*	5.4	-9.4	25.6	/
CC(=O)c1ccc(N(C(=O)CNC(=O)c2ccco2)C(C(=O)NC2CCCC2)c2cccnc2)cc1 (configuration not stated)	-3.3	-2.1	-5.6	10.4	0.1	-3.9	/	/
COC(=O)c1c(NC(=O)CS(=O)(=O)c2ccccc2)sc(C)c1C	/	/	12.3	2.3	-0.8	-27.0	/	/
CC(C)(C)OC(=O)n1cc(C(=O)c2ccccc2O)cn1	-0.7	0.8	8.3	17.6	14.3	22.8	/	/
COc1ccc(NC(=O)c2cc(-c3ccccc3)nc3c2c(C)nn3-c2ccccc2)c(OC)c1	-0.1	-3.7	17.7	54.4*	26.2	3.9	9.4	/
COc1ccc(Cl)cc1NC(=O)CN1C(=O)NC2(CCCC2)C1=O	-0.7	-3.1	9.4	-27.3	2.5	-9.3	/	/
COc1ccc(N2CCN(S(=O)(=O)c3cnc[nH]3)CC2)cc1	0.6	-0.4	0.2	26.0	-1.2	5.9	/	/
O=[N+]([O-])c1ccc(NC(=S)NCCc2ccc(Cl)cc2)cc1	-0.8	0.7	20.1	92.8*	8.1	-4.4	80.8*	45.7*
CCOc1cc(-c2c(C#N)c(N)nc3c2CCc2ccccc2-3)ccc1O	0.3	-1.9	29.6	81.1*	-2.0	30.1	78.5*	51.0*
SMILES	VIM-2 inhibitor	IMP-1 inh	Jurkat NFkB inh	Mdm2 MdmX PPI	aSyn 5UTR inh	697 NFkB inh	Mdm2 MdmX conf	Full FLuc ctr
COc1ccc(Cl)cc1-c1nc(SCC(=O)NCC2CCCO2)n[nH]1 (configuration not stated)	/	/	-7.2	11.9	/	9.9	/	/
COc1cc(/C=N/Nc2nc(Nc3ccc(C)cc3)nc(-n3nc(C)cc3C)n2)cc(OC)c1OC	-5.0	-4.3	38.7	59.3*	15.4	8.8	72.7*	62.0*
COc1ccccc1NS(=O)(=O)c1ccc2c(c1)n(C)c(=O)n2C	-2.4	-2.4	-5.9	2.8	17.3	-12.4	/	/
CCN1C(=O)C(=O)N(CC(=O)Nc2ccccc2OC(F)F)C1=O	/	/	12.0	2.0	/	7.5	/	/
CC/C(=N\NC(=O)c1ccc(N2CCCC2=O)cc1)c1ccccc1	-2.3	-3.4	-9.8	1.6	11.3	8.5	/	/
CCOC(=O)C1=CN(Cc2cccc(F)c2)S(=O)(=O)NC1CCc1ccccc1 (configuration not stated)	/	/	/	60.8*	/	-6.6	29.1	47.0*
COc1ccc(/C=N/Nc2cc(C)nc(-n3nc(C)cc3C)n2)cc1	-1.2	-5.8	-3.5	53.7*	5.8	4.9	40.2*	51.7*
COc1cccc(/C=N/NC(=O)C(=O)Nc2ccccc2OC(F)(F)C(F)F)c1O	-1.2	-1.3	22.7	61.5*	71.5*	-80.4	74.8*	21.8
Cc1ccc(/C=C/c2nnc(-c3cccc(C)c3)o2)cc1	-3.9	-2.4	-35.4	-21.8	-35.0	-70.7	/	/
CC1(c2ccccc2)NC(=O)N(CC(=O)N(c2ccccc2)C2CCS(=O)(=O)C2)C1=O (configuration not stated)	/	/	-16.3	5.1	/	7.8	/	/
O=C(O)c1sc2cc(C(F)(F)F)cnc2c1-c1ccccc1	0.3	-1.0	-10.3	7.0	15.7	-4.2	/	/
